Experimental findings from ChEMBL document CHEMBL1146767, “New highly selective inhibitors of class II fructose-1,6-bisphosphate aldolases” (Bioorg Med Chem Lett, 2004) are described below.

Each structure is given as a SMILES string.

Broadly, the Ki is the equilibrium dissociation constant of an inhibitor or competing ligand from its target. High values mean weaker binding, low ones tighter binding. What is called Km is the concentration of substrate that gives half-maximal velocity.

Experiment [1] can be described thus: In vitro binding affinity towards FBP aldolase from yeast. Details: species or system Saccharomyces cerevisiae. Summed up:
(§1)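 Yeast aldolase was partly purified after French-press cell disruption (specific activity 5.5 U/mg). DHAP from FBP cleavage was coupled to glycerophosphate dehydrogenase (300-fold excess), with NADH loss monitored at 340 nm. Buffer was 0.1 M glycylglycine, pH 7.4, with 0.01 M 2-mercaptoethanol. FBP served as substrate.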

The species named for experiment [2] is Oryctolagus cuniculus. The experiment can be described thus: Selectivity (Ki rabbit /Ki B:subtilis) of inhibitors for class II versus class I FBP aldolase.
The species named for experiment [3] is Oryctolagus cuniculus. In words: Selectivity (Ki rabbit /Ki yeast) of inhibitors for class II versus class I FBP aldolase.
Experiment [4] is described as follows: In vitro binding affinity towards FBP aldolase from rabbit. Details: species or system Oryctolagus cuniculus. Summed up:
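Rabbit muscle class I aldolase, FBP substrate. Cleavage product DHAP was followed spectrophotometrically at 340 nm through NADH consumption, using a 300-fold excess of glycerophosphate dehydrogenase as coupling enzyme. Medium was 0.1 M triethanolamine–HCl pH 7.6 with 1 mM EDTA.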

A short description of experiment [5]: (§2) In vitro binding affinity towards FBP aldolase from Bacillus subtilis. Summed up:
(§3)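 B. subtilis class II aldolase. FBP cleavage was followed by reducing the DHAP formed with a 300-fold excess of glycerophosphate dehydrogenase and reading NADH consumption at 340 nm. Medium was 0.1 M glycylglycine buffer, pH 7.4, without 2-mercaptoethanol. Inhibition was analysed with FBP as substrate.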

The next experiment concerns Saccharomyces cerevisiae. In words: Enzymatic kinetics (Km) constant towards FBP aldolase from yeast. In outline: as §1
The species named for experiment [6] is Oryctolagus cuniculus. In words: Enzymatic kinetics (Km) constant towards FBP aldolase from rabbit. Summed up:
(§4)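 Rabbit muscle class I aldolase was assayed in 0.1 M triethanolamine–HCl, pH 7.6, with 1 mM EDTA. DHAP released from FBP was measured through a coupled reaction with a 300-fold excess of glycerophosphate dehydrogenase, following NADH consumption spectrophotometrically at 340 nm.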

Another experiment relates to Bacillus subtilis. In words: Enzymatic kinetics (Km) constant towards FBP aldolase from Bacillus subtilis. Summed up: as §3
Experiment [7] is described as follows: In vitro binding towards FBP aldolase from rabbit. Also on record: species or system Oryctolagus cuniculus. Summed up:
as §4

Experiment [8] can be described thus: as §2. Summed up: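 Class II aldolase from Bacillus subtilis with FBP as substrate. DHAP formed was measured at 340 nm as NADH consumption, coupled to a 300-fold excess of glycerophosphate dehydrogenase. Medium was 0.1 M glycylglycine buffer pH 7.4, without 2-mercaptoethanol.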
The source holds these as a separate data set.

On to `N/C(COP(=O)(O)O)=N/O`, for which the values for the Ki in experiment [1], in [4] and in experiment [5] were 2.3 µM, above 1000 µM and 3.3 µM, respectively. Moreover, the Selectivity in the experiment listed under Oryctolagus cuniculus [2] was above 303; in the experiment filed under Oryctolagus cuniculus [3], above 435.
Turning to `O=P(O)(O)OC[C@H]1O[C@](O)(COP(=O)(O)O)[C@@H](O)[C@@H]1O`, the results for the Km in the experiment on Saccharomyces cerevisiae, in the experiment filed under Oryctolagus cuniculus [6] and in the experiment on Bacillus subtilis were 450 µM, 55 µM and 2000 µM, respectively.
With `O=C(COP(=O)(O)O)NO` [PHOSPHOGLYCOLOHYDROXAMATE], the Ki in [1] was determined as 0.01 µM; in [7], 1 µM. The same compound displayed a Selectivity in the experiment listed under Oryctolagus cuniculus [3] of 100.
Turning to `NNC(=O)COP(=O)(O)O` [PHOSPHORIC ACID MONOHYDRAZINOCARBONYLMETHYL ESTER], the Ki in experiment [8] is 670 µM; in [1], 0.34 µM; in [4], 370 µM. The Selectivity in the experiment listed under Oryctolagus cuniculus [2] turned out to be 552; in the experiment filed under Oryctolagus cuniculus [3] it was 1090.
